# Compound activity (PubChem)
# In the library only some 1.8% were active in any assay of this set; here they are far more common.
# Cneo AK release = Cryptococcus neoformans lysis via adenylate kinase release. C. neoformans lysis, adenylate kinase release luminescence, 4 h; normalised: neutral wells 0, clomiphene wells 100. lysis activity, % at 15 µM. 0.2% of 360,000 active. AID 651654;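 active = mean lysis activity across replicates of at least 80%, whatever share of replicates individually reach that level; inactive = mean lysis activity below 80%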
#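 Material: C. neoformans cells | Amount: Yeast cell density of 5 × 10^6 cells/mL | Medium: Fresh YPD growth medium | Dosing: Single dose | Times: Static 4 h at 37 °C with compound, 1 h detection | Detection: AK luminescence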
# Mot1-301 SUMO = inhibitors of SUMOylation pathway: yeast Mot1-301 growth rescue. S. cerevisiae Mot1-301 growth rescue, ATP luminescence, 38.5C; percent above DMSO median, 100 means doubled. growth rescue, % at 18.8 µM. 1% of 320,000 active. AID 2716;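 active = every valid replicate shows activation above 250% relative to neutral control wells; inactive = the rest, any valid replicate at or below 250%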;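 note: OY570 slx delta 5 strain wells were the positive control but not used for scaling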
# C2C12 statin = protects C2C12 myotubes from simvastatin toxicity. ATP luminescence, 48 h; scaled: DMSO 0, geranylgeraniol control 100. rescue of ATP level, % at 7.49 µM. 0.78% of 330,000 active;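 active = mean ATP rescue above about 67%, or every replicate alone reaching that limit, limit read from the data, passing the limit was not always enough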;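 note: myotubes were challenged with 10 µM simvastatin during compound exposure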
# Efflux pump mplx = antifungal efflux pump inhibition, Nile Red retention | inhibition, % at 10 µM | S. cerevisiae Candida pump triplex | 0.44% of 330,000 active | AID 485275;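 active = plate passing quality check with inhibition over a set limit, or well fluorescence over plate mean plus 4 SD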;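 note: Nile Red retained in pooled yeast measured as flow cytometry median fluorescence; 0% = buffer negative control and 100% = Enniatin B positive control; higher means more Nile Red kept so more efflux inhibition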
# Yeast Mot1 SUMO = inhibits SUMO pathway, affecting Mot1-301 yeast growth; S. cerevisiae Mot1-301 galactose growth, ATP luminescence, 24 h; -100 = growth of slx-deleted rescue strain; shares compounds with Mot1-301 SUMO; growth activity, percent, % at 42 µM; 2,300 tested, under 10 active;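 active = Signal drops as the depositor expects, and the fitted half-maximal dose is no more than ten times the top valid tested dose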;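 note: more negative values mean stronger growth rescue toward the control strain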
# * = called active by the depositor; · = not tested or not shown; + = active, no number.
SMILES,Cneo AK release,Mot1-301 SUMO,C2C12 statin,Efflux pump mplx,Yeast Mot1 SUMO
Cc1ccc(S(=O)(=O)N2c3ccccc3CC2C)cc1 (centres undefined),·,68,·,0,·
COc1ccc(NC(=O)CCCc2ccccc2)cc1OC,3,382*,4,0,0
O=C(CN1CCN(c2ccccn2)CC1)Nc1ccccc1,1,8,4,0,·
CCOC(=O)c1cnc2c(OC)cccc2c1Oc1ccccc1,7,-7,13,0,·
Cc1ccc2cccc(OCc3nnc(SCC(=O)O)n3C)c2n1,·,+,·,0,0
COc1cccc(C(=O)N2CCN(C(=O)c3cccc4ccccc34)CC2)c1OC,1,-11,0,0,·
O=C1C2C3CCC(C3)C2C(=O)N1c1ccc2ccccc2c1 (centres undefined),-2,12,4,0,·
O=C(CSc1nc2ccccc2[nH]1)NC1CCCC1,0,87,·,0,·
CC(CN1CCCCCC1)C(=O)NN (centres undefined),·,674*,·,0,1
COc1ccc(C(=O)NCCSc2ccc(C)cc2)cc1,7,470*,-6,0,0
Cc1ccc(C(=O)NNc2ncnc3c2cnn3C)cc1,·,+,-7,0,0
O=C(CSc1nnc(-c2ccncc2)n1Cc1ccco1)Nc1cccc(O)c1,2,2,3,0,·
CC(SC#N)C(=O)C12CC3CC(CC(C3)C1)C2 (centres undefined),·,386*,·,0,-1
Cc1ccc(-c2[nH]ncc2CNCCc2cnn(-c3ccccc3)c2)cc1C,4,923*,-8,0,0
Cc1cc(S(=O)(=O)NCC(C)C)ccc1OCC(=O)N1CCOCC1,21,867*,-1,0,0
Cc1ccc(C2/C(=C(/O)c3ccc4c(c3)CC(C)O4)C(=O)C(=O)N2CCCn2ccnc2)cc1 (centres undefined),-1,6,19,0,·
CC1CCCC(C)N1C(=O)CSc1nnnn1-c1cccc2c1CCCC2 (centres undefined),-1,414*,·,0,0
Cc1ccc(S(=O)(=O)N(C)c2ccc(OC(=O)CN3C(=O)NC4(CCCC4)C3=O)cc2)cc1C,-2,+,2,0,0
CC(=O)c1cccc(N2C(=NC(=O)C3CCCCC3)SC3CS(=O)(=O)CC32)c1 (centres undefined),0,477*,-2,0,0
C=CCNC(=O)c1cc2c(=O)c3ccccc3oc2nc1C,-3,-4,2,0,·
NS(=O)(=O)c1ccc(CNC(=O)/C=C/c2ccccc2)cc1,4,-13,2,0,·
CCOc1cc(NC(=O)c2cccs2)c(OCC)cc1NC(=O)CCC(=O)NCCN1CCOCC1,·,388*,·,0,1
NC(=O)CC(NC(=O)Cc1cccc2ccccc12)c1ccc(NCCCN2CCCC2=O)c([N+](=O)[O-])c1 (centres undefined),-2,+,-8,0,0
CN(C)C(=O)C[C@H]1CC[C@H]2[C@@H](COC[C@H](O)CN2C(=O)C2CCCC2)O1,1,·,2,·,·
O=[N+]([O-])c1cccc(N=NN(CCO)c2cccc([N+](=O)[O-])c2)c1,1,30,-14,0,·
SMILES,Cneo AK release,Mot1-301 SUMO,C2C12 statin,Efflux pump mplx,Yeast Mot1 SUMO
O=C(Cc1ccc(Cl)cc1)OCc1nnc(-c2ccccc2)o1,2,20,0,0,·
COc1ccc(N(C(=O)c2ccco2)C(C(=O)NC2CCCCC2)c2ccccc2)cc1 (centres undefined),-1,694*,·,1,1
CCCS(=O)(=O)N1CCN(CC2CC3C=CC2C3)CC1 (centres undefined),0,-1,-1,0,·
S=c1[nH]nc(-c2ccco2)n1-c1ccc(Br)cc1,1,532*,·,0,1
CC(C)(C)c1ccc(OCCCC(=O)Nc2nnc(C3CC3)s2)cc1,13,·,-11,·,·
CN(C)CCOC(=O)CCc1ccccc1,3,560*,-1,0,0
CN1CC2(C)OC(=O)C(Cl)=C2CC1c1ccccc1 (centres undefined),·,431*,·,0,-1
CCCC1Cc2c(sc3ncnc(N)c23)CO1 (centres undefined),-2,420*,11,0,-1
COc1ccc(C(O)(C2CCCCC2)C(CN2CCOCC2)c2ccccc2)cc1 (centres undefined),1,143,26,0,·
